Reference: ChEMBL document CHEMBL4513216, “Probing the Open Global Health Chemical Diversity Library for Multistage-Active Starting Points for Next-Generation Antimalarials” (ACS Infect Dis, 2020)

Assay: Toxicity liver stage against HepG2, at 10uM
Type: cell-based
Parameters: test concentration 10 uM, cell line HepG2-A16-CD81EGFP
Conditions: human, HepG2-A16-CD81EGFP cells; read-out: INHIBITION
Summary of the method: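 Uninfected HepG2-A16-CD81EGFP cells, 3 × 10^3 per well, 1536-well, plated on prespotted compound at 10 μM final, parasite-free screening media added to match infected plates; puromycin 10 μM positive, DMSO 0.5% negative; run in parallel with 48 h PbLuc assay at 37 °C, 5% CO2; viability by CellTiter-Glo luminescence, normalized to controls.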

SMILES | cytotoxicity at 10 µM [%]
O=C(CC1CCCC1)NCCS(=O)(=O)N1CCN(c2ccccc2)CC1 | -4.07
CN(c1cccnn1)C1CCN(C(=O)c2n[nH]c3c2CCC3)CC1 | 6.96
O=C(CC1CCCC1)N1CCN2C[C@@H](CO)[C@H](c3ccccc3)[C@H]2C1 | -4.73
COc1cccc(C(=O)NCC2CCN(C(=O)c3ccoc3)CC2)c1 | 15.9
CCS(=O)(=O)CCNC(=O)c1cc2n(n1)CCCO2 | -8.81
COc1ccc(CN2C[C@@H]3CN(S(=O)(=O)C4CC4)C[C@@H]3C2=O)cc1 | -4.01
COCCN1C(=O)CCC12CCCN(C(=O)CC1CC1)CC2 (stereo unspecified) | 0.346
COc1nn(C)c2c1CCCN(C(=O)c1ccsc1)C2 | -0.414
C[C@@H]1C[C@@H]2CCN(C(=O)c3ccncn3)C[C@H]2O1 | -1.55
O=C(Cn1nc(-c2cccs2)ccc1=O)N1CCCCCC1 | -2.7
Cn1cc(Br)c(C(=O)NCCCn2cc(Br)cn2)n1 | -6.4
COc1c(CC2CC(C(=O)O)=NO2)c(Br)c2c(c1OC)OCO2 (stereo unspecified) | 6.36
CC(=O)N1CCC(c2nccnc2C)CC1 | -2.82
CC(C)CC(=O)N1CCC(c2nnc3n2CCCCC3)CC1 | -28
Cc1ccnc(C2CCCN2C(=O)CN(C)C)n1 (stereo unspecified) | -19.1
Cc1cc2c(=O)n3c(nc2s1)CCN(C(=O)c1ccnn1C)CC3 | -4.08
O=C(COCC1CC1)Nc1cc(S(=O)(=O)NC2CC2)ccc1F | -7.63
CCOC1CCN(C(=O)c2ccc(-c3cccc(C)c3)[nH]c2=O)CC1 | 3.08
O=C(c1cnc(-c2ccccc2)nc1)N1CCOC2(CCCC2)C1 | -1.39
Cc1noc(C)c1NC(=O)Cn1cc(Br)ccc1=O | 8.99
CCN(Cc1ccc(C#N)cc1F)C(=O)C(C)(C)C | 5.73
NC(=O)c1cn[nH]c1NC(=O)c1ccc2c(c1)OCO2 | 1.03
O=C(COC1CCCC1)NCc1ccc(O)c(F)c1 | -2.43

SMILES | cytotoxicity at 10 µM [%]
CC(C)C(C)NC(=O)Nc1cccc(OCC#N)c1 (stereo unspecified) | -1.13
COc1cc(C)ccc1OCC(=O)NS(=O)(=O)c1cccnc1 | 4.03
COc1cc(C)ccc1OCCC(=O)N1CCCC(n2cncn2)C1 (stereo unspecified) | -2.69
Cn1nc2c(cc1=O)CN(CCCOc1ccc(C#N)cc1)CC2 | 22.9
CCc1nc2n(n1)CC(NCc1ccccc1OCC(=O)NC)CC2 (stereo unspecified) | 4.57
Cc1c(CS(C)(=O)=O)cccc1NC(=O)CC1CCCC1 | -6.72
COCCN1CCC(CNC(=O)c2c[nH]c(=O)c(Cl)c2)CC1 | 9.05
Cc1noc(NCc2ccc(F)cc2F)n1 | -4.49
COc1ccccc1CC1CCN(C(=O)CCN2CCOC2=O)CC1 | 3.76
CC(Cc1c(F)cccc1F)NC(=O)CN(CC(N)=O)C(C)C (stereo unspecified) | -10.5
COc1cc(C(C)=O)ccc1OCC(=O)N(Cc1ccsc1)C1CC1 | 1.88
CN(C)CCSc1ccc(NC(=O)c2nccn3ccnc23)cc1 | -6.25
CC(C)NC(=O)CCNC(=O)Nc1cnn(-c2ccccc2F)c1 | 1.21
COCCN(Cc1ccc(F)cc1Cl)C(=O)c1c(C)noc1C | -1.82
CN(Cc1nccn1CC(F)(F)F)C(=O)c1cccc(N(C)C)c1 | 3.92
CC(C)N(C)CC(=O)NCC(Cc1ccc(F)cc1)C(N)=O (stereo unspecified) | 13.6
Cc1cc(NC(=O)C2CCCN(C(=O)NCC(C)C)C2)ccn1 (stereo unspecified) | -10.5
Cc1ccc(NS(C)(=O)=O)c(C(=O)NCCC(=O)NC(C)C)c1 | -0.141
Cc1cc(NC(=O)CN2CCCC(Cn3cncn3)C2)no1 (stereo unspecified) | -0.749
Cc1nc(C2(NCc3ccc(C#N)cc3F)CCCC2)no1 | 2.78
O=C(c1ncoc1-c1ccco1)N(Cc1ccco1)CC1CCCO1 (stereo unspecified) | -2.05
COc1ccc(CSc2nnc(N)n2C2CC2)cc1F | 5.11
CC(c1ccc(-n2cncn2)cc1)N(C)Cc1ccccn1 (stereo unspecified) | 8.86

SMILES | cytotoxicity at 10 µM [%]
O=C(NCCOCC1CC1)Nc1ccc(F)cc1 | 9.28
CN(CC(=O)NC(C)(C#N)C1CC1)Cc1nnc(C2CC2)n1C (stereo unspecified) | 7.32
CN(C)c1ccc(NC(=O)N2CCCCCC2c2ccncc2)cn1 (stereo unspecified) | 0.462
CCc1nc(CCNC(=O)NC2CC2)sc1C | -14.4
O=C(NC1(c2nnn(CCO)n2)CCCC1)c1ccccc1 | 14.8
c1coc(-c2noc(CN3CCC(c4ccn[nH]4)CC3)n2)c1 | -8.19
COc1ccnc(N2CCN(C(=O)c3csc(C4CC4)n3)CC2)n1 | 4.85
COc1ccc(F)cc1C(C)NC(=O)c1nnc(C)s1 (stereo unspecified) | -0.213
CN(C)S(=O)(=O)N1CCN(c2nccc(C(F)(F)F)n2)CC1 | -7.04
Cc1cc(C)n(CCCNC(=O)C(C)NC(=O)c2ccccc2Cl)n1 (stereo unspecified) | -0.136
CN(C)CCO[C@H]1CN(C(=O)c2cscn2)[C@@H]2COC[C@H]12 | 1.43
CN1C(=O)CC(c2cnn(C)c2)C12CCN(C(=O)C1CC=CC1)CC2 (stereo unspecified) | 5.84
CC(C)NC(=O)N1CC(=O)c2sc(NC3CCCCC3)nc2C1 | -7.91
O=C(c1csc2nc(-c3ccc(Cl)cc3)cn12)N1CCCC(CO)C1 (stereo unspecified) | 2.2
COCCn1cnnc1CCn1ccnc1-c1ccccc1Cl | -8.25
COc1ccc(N2CCN(C(=O)Cn3nccc3C)CC2(C)C)cc1 | 6.68
O=C(NCc1c[nH]c(=O)[nH]c1=O)C1CCOc2ccccc2C1 (stereo unspecified) | -3.03
O=C1CCC2(CCNCC2)CN1CCCNc1cccnc1 | -6.46
CC1(C)CNC(=O)c2nc(C3CCCN(C(=O)C4CC4)C3)[nH]c2C1 (stereo unspecified) | 3.74
OCC(O)CN1CCc2onc(-c3ccc(C(F)(F)F)cc3)c2C1 (stereo unspecified) | -3.24
Cc1ncsc1CN1CCC2(CC1)CC(=O)N(Cc1ccc(Cl)cc1)C2 | 6.83
Cc1nonc1C1CCCN1C(=O)c1cn2ccsc2n1 (stereo unspecified) | 9.59
COCc1nc(N2CC[C@H](N(C)C)C2)c2cnn(C)c2n1 | -6.67

SMILES | cytotoxicity at 10 µM [%]
O=C(CSc1ccncc1)NC1CC(=O)N(CCc2ccccc2)C1 (stereo unspecified) | 0.318
CN1CCN(C(=O)c2cccc(S(=O)(=O)NCC3(C)COC3)c2)CC1 | -14.1
Cc1cc(CNC(=O)c2cn(CCC3CCCCN3)nn2)on1 (stereo unspecified) | -7.19
CCn1cnnc1CN(C)c1nccc(C2CCCC2)n1 | 0.998
O=C(c1cc(COc2ccc3c(c2)OCO3)[nH]n1)N1CCCO1 | -1.59
CCCN1CCCC2(CCN(Cc3noc(C4CCCC4)n3)C2)C1=O (stereo unspecified) | 0.603
O=C(NCc1cnn2ccccc12)NC1CCCC1 | -2.91
CC1CCN(S(=O)(=O)N2CCCC(c3cccc(C(=O)O)c3)C2)CC1 (stereo unspecified) | -13.3
Cc1cccc(N2CCC3(CCCN3Cc3c(C)nn(C)c3C)CC2)n1 | -8.35
CN(C)CCNC(=O)c1cc2n(n1)CCN(C(=O)CC(C)(C)C)C2 | -1.85
CCOc1ccccc1C(=O)N1CCCC(c2nccn2CCOC)C1 (stereo unspecified) | 1.1
OC1(CN2CCCC2)COCCN(c2cc(C(F)(F)F)ccn2)C1 (stereo unspecified) | -5.34
CCCn1nc(C)c(CNC(=O)C2COc3c(cccc3OC)C2)c1C (stereo unspecified) | -11.8
O=C(c1ccccc1-c1ccccc1)N1CCOC2(CNCCOC2)C1 (stereo unspecified) | -16.2
O=C(CSCC1CC1)N1CCCC(c2nccn2Cc2ccncc2)C1 (stereo unspecified) | -13.3
CCOc1ccc(-c2nc(C(=O)NCC3CCOC3)cs2)cc1 (stereo unspecified) | -4.33
Cc1nn(C)c(C)c1C1COCCN1C(=O)c1ccc(Cl)o1 (stereo unspecified) | 2.01
CCNC(=O)N(C)C(c1ccccc1)c1ccccn1 (stereo unspecified) | 1.52
Cc1nc(C(=O)N2CCOC(c3nc(C(C)C)n[nH]3)C2)c[nH]1 (stereo unspecified) | -1.58
COc1ccccc1CNC(=O)Cn1nc(-c2ccc(F)cc2)oc1=O | -10.8
CS(=O)(=O)Cc1ccc(C(=O)NC2CCc3nccn3C2)o1 (stereo unspecified) | -8.77
O=C(CSc1ccc(F)cc1F)NS(=O)(=O)c1ccc2c(c1)OCCO2 | -10.7
COc1ccc(C)cc1C(=O)N1CCCC(n2cncn2)C1 (stereo unspecified) | -13.3

SMILES | cytotoxicity at 10 µM [%]
Cc1cnn(CC2CCCN2C(=O)c2cn(C)c3ccccc23)c1 (stereo unspecified) | -2.12
CCc1ccsc1C(=O)N1CCCN(Cc2cscn2)CC1 | -4.77
CS(=O)(=O)NC1CCCN(C(=O)c2cccnc2)C1 (stereo unspecified) | -3.75
COCCOc1ccc(NC(=O)N2CCCC2c2cccs2)cn1 (stereo unspecified) | -3.17
Cc1nc(C2CCCN2Cc2nnc(Cc3ccccc3)o2)no1 (stereo unspecified) | -5
COCC(c1cccc(C(F)(F)F)c1)N(C)C(=O)c1cc(C)n[nH]1 (stereo unspecified) | -14.1
O=C(c1ccc(-n2cccn2)nc1)N1CCC(Nc2cccnn2)CC1 | -1.08
O=C1N(Cc2cccc(Cl)c2)CCC12CCCNC2 (stereo unspecified) | -16.5
Cc1ccc(O[C@@H]2C[C@H]3CN(Cc4nccn4C)CCN3C2)cc1 | 3.39
c1cncc(COCc2nnc3n2CCN(CC2CC2)C3)c1 | -3.03
CC(C)OCCCN(Cc1ccncc1)Cc1cc(F)ccc1F | -29.2
Cc1oncc1C(=O)N1CCC2(CC1)CC(N1CCOCC1)C2 | -2.69
OC(CN1CCN(Cc2cccc(F)c2)CC1)C1CC1 (stereo unspecified) | -2.45
O=C(c1cnccn1)N1CCCC2(CCN(c3ccccn3)C2)C1 (stereo unspecified) | 5.77
CN1CCN(Cc2cccnc2)C2(CCN(Cc3ccccn3)C2)C1=O (stereo unspecified) | -3.66
O=C(c1ncccn1)N1C[C@H]2CCC[C@@]2(COCc2ccncc2)C1 | -3.08
Cc1csc(NC(=O)[C@@H]2C[C@H]3[C@H](CCN3c3ncccn3)O2)n1 | -13.8
COc1cccc(C=CCCN2CCC(C(=O)N3CCCC3)CC2)c1 | 7.09
O=C(c1ccccn1)N1C[C@H]2CC[C@@H](C1)N(C(=O)CCc1ccsc1)C2 | -12.7
